Measurements of several laboratories.
Each line is one published result; the experiments were not run side by side.
Read-out: DPPH scavenging

Cc1ccc(N(O)N=Nc2ccc(S(=O)(=O)Nc3cc(C)on3)cc2)cc1  inhibition (absorbance; 60 µg/mL): 19.9%
COc1cc(C=Cc2cc(-c3ccccc3)nc(O)n2)ccc1O  inhibition (25 µg/mL): 50%
CCN(O)N=Nc1ccc(S(=O)(=O)Nc2nccs2)cc1  inhibition (absorbance; 240 µg/mL): 25.2%
Cc1ccc(C(C)C)cc1NC(=O)COC(=O)c1cc(O)cc(O)c1  inhibition (100 µg/mL): 7.12%
COc1cc(C=CC(=O)CC(c2ccc([N+](=O)[O-])cc2)n2ccnc2)ccc1O (stereo not drawn)  inhibition (25 µg/mL): 50.7%
Oc1ccc(Br)cc1C=NCCN1CCOCC1  inhibition (absorbance; 160 µM): 36.5%
Cc1ccc(C(C)C)cc1NC(=O)COC(=O)/C=C/c1ccc(Cl)cc1  inhibition (100 µg/mL): 7.5%
O=C1O[C@H]([C@@H](O)CO)C(O)=C1O  inhibition (absorbance; 120 µM): 59%
Cc1ccc(C(C)C)cc1NC(=O)COC(=O)/C=C/c1ccccc1O  inhibition (100 µg/mL): 1.15%
O=C1O[C@H]([C@@H](O)CO)C(O)=C1O  inhibition (50 µg/mL): 77.6%
CCN(O)N=Nc1ccc(S(=O)(=O)Nc2cc(C)on2)cc1  inhibition (absorbance; 300 µg/mL): 40.5%
COc1cc(C=Cc2cc(-c3ccc(N(C)C)cc3)nc(O)n2)ccc1O  inhibition (12.5 µg/mL): 39.4%
Cc1ccc(N(O)N=Nc2ccc(S(=O)(=O)Nc3onc(C)c3C)cc2)cc1  inhibition (absorbance; 300 µg/mL): 32.6%
Cc1ccc(C(C)C)cc1NC(=O)COC(=O)c1ccc(O)cc1  inhibition (100 µg/mL): 1.7%
Cc1cccc(N(O)N=Nc2ccc(S(=O)(=O)Nc3cc(C)on3)cc2)c1  inhibition (absorbance; 300 µg/mL): 37.1%
CC1(C)CC[C@]2(C(=O)O)CC[C@]3(C)C(=CC[C@@H]4[C@@]5(C)CC[C@H](O)C(C)(C)[C@@H]5CC[C@]43C)[C@@H]2C1  inhibition (100 µg/mL): 95.6%
Cc1cc(NS(=O)(=O)c2ccc(N=NN(O)c3ccccc3)cc2)no1  inhibition (absorbance; 20 µg/mL): 21.8%
COc1cc(C=CC(=O)CC(c2ccc(N(C)C)cc2)n2ccnc2)ccc1O (stereo not drawn)  inhibition (100 µg/mL): 73.5%
